Measurements published in PubChem BioAssay.
Results filed as inconclusive are left out.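 The calls were made as follows, unless noted: active = cell viability at or below a set limit in both duplicate runs, the limit being the all-compound median minus 4 SD (cut at about 23% in these data, passing the limit was not always enough); inconclusive = no clear call, values can overlap the other calls; inactive = the rest.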

Tests used:
[1] = S. cerevisiae growth inhibition in permissive medium (OD615), pilot counter-assay for S. cerevisiae lifespan shortening project, permissive growth control (AID 705;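 active = growth inhibition above 25% in both replicates, a cutoff set 3 SD above the mean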); details: OD615, 24 h, at 10 µM, stronger effect = higher value
Outline: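 System: S. cerevisiae with engineered DeaD lifespan system. Medium: SC raffinose/galactose permissive medium. Doses: single compound dose of 10 µM, 0.25% DMSO final. Schedule: 24 h exposure, 30 °C. Measured by: OD615 turbidity read. Read-out: growth inhibition.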

[2] = S. cerevisiae growth inhibition in restrictive medium, OD615, pilot screen, restrictive growth control, yeast lifespan reduction project (AID 706;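 active = growth inhibition above a set limit, 3 SD over mean compound inhibition, in both replicates, cut at about 43% in these data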;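 also: modified DeaD lifespan yeast strain shifted to restrictive glucose medium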); details: OD615, 48 h, at 10 µM, stronger effect = higher value
Outline: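 Assay system – genetically modified Saccharomyces cerevisiae, DeaD replicative lifespan assay strain · Medium – CSMM-D glucose medium · Doses – 10 µM compound, 0.25% DMSO · Times – 4 h pre-incubation, 48 h exposure at 30 °C · Signal – optical density at 615 nm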

[3] = doxorubicin toxicity protection in MRP-1 cells – H69AR cells, CellTiter-Glo, duplicate, MRP-1 activator project, pilot screen (AID 807;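 active = viability increase at or above a cutoff of the median across tested compounds plus 3 SD, cut at about 8.5% in these data, passing the limit was not always enough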;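 also: compound pretreatment 18-22 h then 72 h combined with doxorubicin; 0% = doxorubicin alone and 100% = vehicle without doxorubicin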); details: H69AR viability with doxorubicin, CellTiter-Glo luminescence; at 10 µM; stronger effect = higher value
[4] = viability of HCT116 without oncogenic beta-catenin – human colon tumor cells, pilot screen (AID 823); details: HCT116 beta-catenin knockout viability, CellTiter-Glo, 60 h; at 10 µM; stronger effect = lower value;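 also: 0% = wells killed by 20 µM Hyamine and 100% = untreated DMSO cell wells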
[5] = viability of PTEN-null HCT116 cells – cell-based, HCT116 clonal line, CellTiter-Glo, pilot screen (AID 824;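 active = viability at or below 27.92% in each of two runs, the all-compound median minus 4 SD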;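 also: 0% = 20 µM Hyamine control and 100% = vehicle cell control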); details: HCT116 PTEN-deleted viability, 60 h, at 10 µM, stronger effect = lower value
[6] = RAM pathway blockade in budding yeast – dse1pr::URA3 reporter, 5-FOA selection, pilot screen (AID 869;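 active = inhibition over a set limit, the all-compound mean plus 3 SD, in both replicate runs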;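 also: 0% = DMSO wells with no growth and 100% = 10 µM 1-NA-PP1 with full growth; RAM network block rescues cells from 5-FOA so hits raise OD615 growth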); details: S. cerevisiae dse1pr::URA3 5-FOA growth, OD615, 2 d; at 10 µM; stronger effect = higher value; strain carries analog-sensitive mutant Cbk1 kinase
[7] = RAM signaling pathway blockade in yeast – S. cerevisiae, Pdr1DBD-CYC8 efflux-inhibited sensitized strain, primary screen (AID 1298;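 active = RAM network inhibition above 8.4% in each of two replicates, 3 SD over the compound average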;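 also: 0% = DMSO untreated cells without growth and 100% = 10 µM 1-NA-PP1 full growth; higher means more yeast growth rescued from 5-FOA killing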); details: S. cerevisiae cbk1-as DSE1-URA3 strain, 5-FOA growth OD615, 2 d; at 50 µM; stronger effect = higher value

Cc1nn(C)cc1CN(C)C(=O)c1sc2cccc(Cl)c2c1Cl
inactive: growth inhibition [1] -4.77% | growth inhibition [2] 5.83% | viability increase [3] 0.61% | viability [4] 84.1% | viability [5] 82.1% | inhibition [6] -0.12% | RAM network inhibition [7] 3.58%

CC(=Nc1ccc(C)c(C)c1)C1=C(O)CSC1=O
inactive: growth inhibition [1] 1.08% | growth inhibition [2] -8.17% | viability increase [3] -2.54% | viability [4] 98.1% | viability [5] 90.3% | inhibition [6] 1.67% | RAM network inhibition [7] 4.33%

CCC(=O)Nc1nnc(-c2ccc(OC)cc2)o1
inactive: growth inhibition [1] -8.21% | growth inhibition [2] -11.8% | viability increase [3] -1.1% | viability [4] 103% | viability [5] 98.4% | inhibition [6] 1.01% | RAM network inhibition [7] -0.04%

Cc1ccc(CCN2CC(C(=O)NCCCN3CCN(C)CC3)CC2=O)cc1 (configuration not stated)
inactive: growth inhibition [1] 1.07% | growth inhibition [2] -3.19% | viability increase [3] -2.38% | viability [4] 75.9% | viability [5] 92.8% | inhibition [6] -0.675% | RAM network inhibition [7] 1.23%

Cc1ccc(S(=O)(=O)/N=C/c2ccco2)cc1
inactive: growth inhibition [1] -11.7% | growth inhibition [2] -12.3% | viability increase [3] -1.73% | viability [4] 105% | viability [5] 100% | inhibition [6] 0.625% | RAM network inhibition [7] 6.25%

COc1ccc(C2(O)CCN(C(=O)Cc3cccnc3)CC2)cc1
inactive: growth inhibition [1] -20.4% | growth inhibition [2] -12% | viability increase [3] 1.04% | viability [4] 99.3% | viability [5] 94.7% | inhibition [6] 1.03% | RAM network inhibition [7] 1.03%

CCOc1cccc(C(=O)Nc2nnc(-c3ccco3)s2)c1
inactive: growth inhibition [1] -7.86% | growth inhibition [2] -7.51% | viability increase [3] -0.2% | viability [4] 103% | viability [5] 104% | inhibition [6] 3.44% | RAM network inhibition [7] 2.28%

COc1ccc(-n2ncc3c(N(C)C4CCCCC4)ncnc32)cc1
inactive: growth inhibition [1] -13.1% | growth inhibition [2] -9.66% | viability increase [3] -3.73% | viability [4] 85.5% | viability [5] 77.9% | inhibition [6] 1.76% | RAM network inhibition [7] 4.58%

CCOC(=O)C1=C(C)Nc2nc(C)nn2C1c1ccc(C)cc1 (configuration not stated)
inactive: growth inhibition [1] -0.5% | growth inhibition [2] 7.16% | viability increase [3] -1.84% | viability [4] 100% | viability [5] 97.8% | inhibition [6] 1.9% | RAM network inhibition [7] -0.2%

CC(=O)N1CCc2c(sc(NC(=O)CN3C(=O)CCC3=O)c2C(N)=O)C1
inactive: growth inhibition [1] -11.6% | growth inhibition [2] -14.8% | viability increase [3] -1.16% | viability [4] 100% | viability [5] 99.3% | inhibition [6] 1.53% | RAM network inhibition [7] 2.93%

CCc1ccccc1NC(=O)c1onc(C)c1Cl
inactive: growth inhibition [1] -5.87% | growth inhibition [2] 1.99% | viability increase [3] -0.41% | viability [4] 108% | viability [5] 97.7% | inhibition [6] 2.18% | RAM network inhibition [7] -1.13%

CCCNC(=O)C(Cc1ccccc1)NS(=O)(=O)c1ccc2c(c1)CCC(=O)N2 (configuration not stated)
inactive: growth inhibition [1] -5.35% | growth inhibition [2] -3.94% | viability increase [3] 0.26% | viability [4] 101% | viability [5] 102% | inhibition [6] 0.755% | RAM network inhibition [7] 1.71%

COCCCN(C(=O)Cn1ncc2c(=O)oc3ccc(C)cc3c21)C(C)c1ccncc1 (configuration not stated)
inactive: growth inhibition [1] -16% | growth inhibition [2] -27.4% | viability increase [3] -1.85% | viability [4] 103% | viability [5] 98.3% | inhibition [6] 1.15% | RAM network inhibition [7] 0.85%

CCOC(=O)CSc1nc2nc(C)cc(C)n2n1
inactive: growth inhibition [1] 4.15% | growth inhibition [2] 6.3% | viability increase [3] -1.33% | viability [4] 101% | viability [5] 96% | inhibition [6] 2.5% | RAM network inhibition [7] 4.98%

O=C(Cn1cc2c(n1)CCCC2)Nc1cc(-c2cccc(Cl)c2)no1
inactive: growth inhibition [1] 3.94% | growth inhibition [2] 3.73% | viability increase [3] 0.67% | viability [4] 99.2% | viability [5] 87.2% | inhibition [6] 0.9% | RAM network inhibition [7] 2.24%

O=c1cc(N2CCOCC2)[nH]c(=O)n1Cc1ccc(F)cc1
inactive: growth inhibition [1] 5.3% | growth inhibition [2] -2.77% | viability increase [3] 0.52% | viability [4] 95.3% | viability [5] 99.1% | inhibition [6] 1.04% | RAM network inhibition [7] -0.98%
